Source: ChEMBL document CHEMBL2151033, “Synthesis, biological evaluation and molecular modeling of 4,6-diarylpyrimidines and diarylbenzenes as novel non-nucleosides HIV-1 reverse transcriptase inhibitors” (Eur J Med Chem, 2012)

Tests used:
[1] = tested on: Human immunodeficiency virus 1; test: Antiviral activity against wild type HIV1 3B infected in human MT4 cells assessed as inhibition of virus-induced cytopathic effect after 5 days by MTT assay; type: functional, organism-based; conditions: Human immunodeficiency virus 1, 3B, MT4, 120 h
Outline: (§1)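 Infected and mock-infected MT-4 cells (6×10^5 cells/mL, exponentially growing, spun 5 min at 220 g and resuspended) were treated with serial 5-fold compound dilutions in triplicate. Virus stock at 100-300 CCID50 was added. After 5 days, viability was read spectrophotometrically by MTT at 540 and 690 nm using the median OD of three wells. EC50 is the concentration giving 50% protection from viral cytopathic effect.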

[2] = tested on: Human immunodeficiency virus 2; test: Antiviral activity against HIV2 ROD infected in human MT4 cells assessed as inhibition of virus-induced cytopathic effect after 5 days by MTT assay; type: functional, organism-based; conditions: Human immunodeficiency virus 2, ISOLATE ROD, MT4, 120 h; outline: as §1
[3] = Cytotoxicity against human MT4 cells assessed as decrease in cell viability after 5 days by MTT assay; type: cell-based
Outline: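 Uninfected, mock-treated MT-4 cells (6×10^5 cells/mL) were exposed to serial 5-fold compound dilutions in triplicate wells, run alongside the infected series. After 5 days, MTT reduction was read at 540 and 690 nm using the median OD of three wells. CC50 is the concentration that reduces OD540 of the mock-infected control by 50%.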

[4] = tested on: Human immunodeficiency virus 1; test: Antiviral activity against HIV1 RES056 harbouring RT K103N/Y181C mutant infected in human MT4 cells assessed as inhibition of virus-induced cytopathic effect after 5 days by MTT assay; type: functional, organism-based; conditions: Human immunodeficiency virus 1, RES056, MT4, 120 h
Outline: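 MT-4 cells (exponentially growing, spun 5 min at 220 g, resuspended at 6×10^5 cells/mL) infected with HIV-1 RES056 (K103N + Y181C) at 100-300 CCID50, with serial 5-fold compound dilutions run in triplicate alongside mock-infected wells. Viability was read by MTT at 540 and 690 nm after 5 days, using the median OD of three wells. EC50 is the concentration giving 50% protection from viral cytopathic effect.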

[5] = Selectivity index, ratio of CC50 for human MT4 cells to EC50 for wild type HIV1 3B infected in human MT4 cells; type: toxicity, cell-based; conditions: read-out: Ratio CC50/EC50
Outline: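 Selectivity index is CC50 in mock-infected MT-4 cells divided by EC50 against HIV-1 IIIB. Both come from the 5-day MTT assay run in parallel on infected and uninfected cells with serial 5-fold dilutions in triplicate.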

[6] = tested on: Human immunodeficiency virus 1; test: Ratio of delavirdine EC50 to compound EC50 for wild type HIV1 3B infected in human MT4 cells; type: functional
[7] = tested on: Human immunodeficiency virus 1; test: Ratio of nevirapine EC50 to compound EC50 for wild type HIV1 3B infected in human MT4 cells; type: functional

| SMILES | EC50 [1] [µM] | EC50 [2] [µM] | CC50 at 120 h [3] [µM] | EC50 [4] [µM] | selectivity ratio [5] | Ratio EC50 [6] | Ratio EC50 [7] |
| --- | --- | --- | --- | --- | --- | --- | --- |
| Cc1cc(C)c(Nc2cc(Oc3c(C)cc(C)cc3C)ncn2)c(C)c1 | > 38.5 | > 38.5 | 38.2 | > 38.5 | < 1 | – | – |
| Cc1cc(C)c(Oc2cc(Nc3ccc(C#N)cc3)ncn2)c(C)c1 | 0.049 | > 42.2 | 42.2 | > 42.2 | 870 | 11 | 2 |
| Cc1cc(C)c(Nc2cc(Oc3c(C)cc(C#N)cc3C)ncn2)c(C)c1 | 5.25 | > 37.5 | 37.5 | > 37.5 | 7 | – | – |
| Cc1cc(C)c(Nc2cccc(Nc3ccc(C#N)cc3)c2)c(C)c1 | 0.398 | > 220 | ≥ 220 | > 220 | ≥ 552 | 1.5 | – |
| Cc1cc(C)c(Oc2cccc(Nc3ccc(C#N)cc3)c2)c(C)c1 | 0.599 | > 52.6 | 52.6 | > 52.6 | 65 | – | – |
| Cc1cc(C)c(Nc2cccc(Oc3c(C)cc(C)cc3C)c2)c(C)c1 | > 43.6 | > 43.6 | 43.6 | – | < 1 | – | – |
| Cc1cc(C#N)cc(C)c1Oc1cc(Nc2ccc(C#N)cc2)ncn1 | 0.381 | > 292 | > 292 | > 292 | ≥ 740 | 1.5 | – |
| CC(C)Nc1cccnc1N1CCN(C(=O)c2cc3cc(NS(C)(=O)=O)ccc3[nH]2)CC1 [DELAVIRDINE] | 0.548 | – | > 4.39 | > 4.39 | > 8 | – | – |
| Cc1cc(C#N)cc(C)c1Oc1nc(Nc2ccc(C#N)cc2)nc(N)c1Br [ETRAVIRINE] | – | > 27.8 | – | – | 12900 | – | – |
| Cc1ccnc2c1NC(=O)c1cccnc1N2C1CC1 [NEVIRAPINE] | 0.097 | – | > 15 | ≥ 7.6 | > 155 | – | – |
| Cc1cn([C@H]2C[C@H](N=[N+]=[N-])[C@@H](CO)O2)c(=O)[nH]c1=O [ZIDOVUDINE] | 0.008 | – | > 93.6 | 0.006 | > 12000 | – | – |
